Experimental data as given in ChEMBL document CHEMBL5678805, “Intermittent administration of MEK inhibitor GDC-0973 plus PI3K inhibitor GDC-0941 triggers robust apoptosis and tumor growth inhibition” (Cancer Res, 2012).
Calls of active or inactive are those of the source. The calls are words filed in the database; no cut-off is given here.

Key:
[1] = target: Tyrosine-protein kinase SYK (Homo sapiens, UniProt P43405); assay: Inhibition of SYK (unknown origin)
[2] = target: Glycogen synthase kinase-3 beta (Homo sapiens, UniProt P49841); assay: Inhibition of GSK3beta (unknown origin)
A2058 = assay: Antitumor activity against human A2058 cells harboring BRAF V600E/PTEN deletion mutant xenografted in mouse assessed as suppression of AKT phosphorylation at 15 mg/kg, po administered every third day for 21 days and measured after 72 hrs post dose by Western blot analysis; assay type: functional, organism-based; details: time 576.0 hrs
888-mel [3] = assay: Inhibition of ERK phosphorylation in human 888-mel cells incubated for 24 hrs in presence of 4-(2-(1H-indazol-4-yl)-6-((4-(methylsulfonyl)piperazin-1-yl)methyl)thieno[3,2-d]pyrimidin-4-yl)morpholine by immunoblotting analysis; assay type: cell-based
888-mel [4] = assay: Antiproliferative activity against human 888-mel cells harboring BRAF V600E mutant assessed as reduction in cell viability incubated for 96 hrs in presence of 4-(2-(1H-indazol-4-yl)-6-((4-(methylsulfonyl)piperazin-1-yl)methyl)thieno[3,2-d]pyrimidin-4-yl)morpholine; assay type: functional, cell-based
[5] = Antiproliferative activity against human SK-MEL-23 cells assessed reduction in cell viability incubated for 4 days in presence of 4-(2-(1H-indazol-4-yl)-6-((4-(methylsulfonyl)piperazin-1-yl)methyl)thieno[3,2-d]pyrimidin-4-yl)morpholine by celltiter-glo assay; assay type: functional; details: time 4 day
How it was run: (§1)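 4-day CellTiter-Glo viability read-out on melanoma lines, cells exposed to increasing concentrations of each inhibitor alone and in combination.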

537-mel = assay: Antitumor activity against human 537-mel cells harboring PTEN null mutation xenografted in mouse assessed as tumor growth inhibition at 10 mg/kg, po; assay type: functional; details: read-out: TGI
How it was run: (§2)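 Mice carrying human tumor xenografts dosed orally once daily for 21 consecutive days. Tumor volume measured by calipers as (L×W×W)/2. %TGI = 100×[1 − AUC(treatment/day)/AUC(vehicle/day)], using the area under the fitted growth curve relative to vehicle.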

[6] = target: PAS domain-containing serine/threonine-protein kinase (Homo sapiens, UniProt Q96RG2); assay: Inhibition of PASK (unknown origin)
MIA PaCa-2 = assay: Antitumor activity against human MIA PaCa-2 cells harboring KRAS G12C/NOTCH1 L2458V mutant xenografted in mouse assessed as tumor growth inhibition at 10 mg/kg, po; assay type: functional; details: read-out: TGI
How it was run: (§3)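 Single-agent dose ranging in human tumor xenograft mice at 2.5, 5 or 10 mg/kg oral. Tumor volume was measured by caliper as (L×W×W)/2. %TGI = 100×[1 − AUC(treatment/d)/AUC(vehicle/d)] from the fitted growth curve per dose group, relative to vehicle.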

[7] = Antitumor activity against human LS174T-HM7 cells xenografted in mouse assessed as tumor growth inhibition at 10 mg/kg, po; assay type: functional; details: read-out: TGI; how it was run: as §3
[8] = target: RAC-beta serine/threonine-protein kinase (Homo sapiens, UniProt P31751); assay: Inhibition of Akt2 (unknown origin)
Hs 695T = assay: Antiproliferative activity against human Hs 695T cells assessed reduction in cell viability incubated for 4 days in presence of 4-(2-(1H-indazol-4-yl)-6-((4-(methylsulfonyl)piperazin-1-yl)methyl)thieno[3,2-d]pyrimidin-4-yl)morpholine by celltiter-glo assay; assay type: functional; details: time 4 day; how it was run: as §1
[9] = target: Tyrosine-protein kinase Fes/Fps (Homo sapiens, UniProt P07332); assay: Inhibition of Fes (unknown origin)
Insulin receptor = Insulin receptor (Homo sapiens, UniProt P06213); assay: Inhibition of insulin receptor (unknown origin)
[10] = target: G protein-coupled receptor kinase 5 (Homo sapiens, UniProt P34947); assay: Inhibition of GRK5 (unknown origin)
[11] = target: Protein kinase C gamma type (Homo sapiens, UniProt P05129); assay: Inhibition of PKCg (unknown origin)
A375.X1 = assay: Antitumor activity against human A375.X1 cells xenografted in po dosed mouse assessed as reduction in ERK phosphorylation administered for 3 days and measured at 2 to 24 hrs by Western blot analysis; assay type: functional, organism-based; details: dose 1-10 mg/kg, time 74-96 hrs
How it was run: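 A375.X1 xenograft mice were dosed orally at 1, 3, 5 or 10 mg/kg once daily for 3 days. Tumors were collected 2, 8 and 24 h after the last dose, pulverized frozen and resolved by 4–12% SDS-PAGE. p-ERK1/2 and t-ERK1/2 were measured by Western blot and quantified by band intensity, relative to vehicle-treated mice (0 h).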

NCI-H520 = assay: Antitumor activity against human NCI-H520 cells harboring TP53 W146 and CDKN2A G G45 mutant xenografted in mouse assessed as tumor growth inhibition at 10 mg/kg, po; assay type: functional; details: read-out: TGI
How it was run: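 Human tumor xenografts in mice were dosed orally at the indicated mg/kg. Tumor volume was measured with calipers as (L×W×W)/2. %TGI = 100 × [1 − (AUC treatment/d)/(AUC vehicle/d)], using the area under the fitted tumor-growth curve per day for each dose group relative to vehicle.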

DLD-1 = assay: Antitumor activity against human DLD-1 cells harboring KRAS G13D/IDH1 G97D/SMO T640A/APC I1417 mutant xenografted in mouse assessed as tumor growth inhibition at 10 mg/kg, po; assay type: functional; details: read-out: TGI; how it was run: as §3
A-375 [12] = assay: Antitumor activity against human A-375 cells harboring BRAF V600E/CDKN2A E61 mutant xenografted in mouse assessed as tumor growth inhibition at 2.5 mg/kg, po; assay type: functional; details: A-375, read-out: TGI; how it was run: as §2
[13] = target: Mitogen-activated protein kinase kinase kinase 5 (Homo sapiens, UniProt Q99683); assay: Inhibition of ASK1 (unknown origin)
[14] = target: Serine/threonine-protein kinase MARK1 (Homo sapiens, UniProt Q9P0L2); assay: Inhibition of MARK1 (unknown origin)
[15] = target: Calcium/calmodulin-dependent protein kinase type II subunit alpha (Homo sapiens, UniProt Q9UQM7); assay: Inhibition of CamK2a (unknown origin)
[16] = Antitumor activity against human A2058-X1 cells harboring BRAF V600E/PTEN L112Q/V175/TP53 V274F mutant xenografted in mouse assessed as tumor growth inhibition at 2.5 mg/kg, po; assay type: functional; details: A2058-X1, read-out: TGI; how it was run: as §3
NCI-H2122 = assay: Antitumor activity against human NCI-H2122 cells harboring KRAS […]/LKB1 P281/TP53Q61L/C176Fl/CDKN2A mutant xenografted in mouse assessed as tumor growth inhibition at 5 mg/kg, po; assay type: functional; details: read-out: TGI
How it was run: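 NCI-H2122 (KRAS G12C) NSCLC xenografts in mice were dosed orally once daily for 21 consecutive days. Tumor volume was measured with calipers as (L×W×W)/2, and body weight was tracked. %TGI was derived from the area under the fitted growth curve per day versus vehicle. Group means with SEM were reported.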

Casein kinase 2 = Casein kinase 2 (Homo sapiens, UniProt P67870+P68400+P19784+Q8NEV1); assay: Inhibition of CK2 (unknown origin); assay type: protein assay
Calu-6 = assay: Antitumor activity against human Calu-6 cells harboring KRAS Q61K and TP53 R196 mutant xenografted in mouse assessed as tumor growth inhibition at 10 mg/kg, po; assay type: functional; details: read-out: TGI; how it was run: as §3
A-375 [17] = assay: Antitumor activity against human A-375 cells harboring BRAF V600E/CDKN2A E61 mutant xenografted in mouse assessed as tumor growth inhibition at 5 mg/kg, po; assay type: functional; details: A-375, read-out: TGI; how it was run: as §2

Chain of Mitogen-activated protein kinase kinase kinase 5 (Q99683 whole entry): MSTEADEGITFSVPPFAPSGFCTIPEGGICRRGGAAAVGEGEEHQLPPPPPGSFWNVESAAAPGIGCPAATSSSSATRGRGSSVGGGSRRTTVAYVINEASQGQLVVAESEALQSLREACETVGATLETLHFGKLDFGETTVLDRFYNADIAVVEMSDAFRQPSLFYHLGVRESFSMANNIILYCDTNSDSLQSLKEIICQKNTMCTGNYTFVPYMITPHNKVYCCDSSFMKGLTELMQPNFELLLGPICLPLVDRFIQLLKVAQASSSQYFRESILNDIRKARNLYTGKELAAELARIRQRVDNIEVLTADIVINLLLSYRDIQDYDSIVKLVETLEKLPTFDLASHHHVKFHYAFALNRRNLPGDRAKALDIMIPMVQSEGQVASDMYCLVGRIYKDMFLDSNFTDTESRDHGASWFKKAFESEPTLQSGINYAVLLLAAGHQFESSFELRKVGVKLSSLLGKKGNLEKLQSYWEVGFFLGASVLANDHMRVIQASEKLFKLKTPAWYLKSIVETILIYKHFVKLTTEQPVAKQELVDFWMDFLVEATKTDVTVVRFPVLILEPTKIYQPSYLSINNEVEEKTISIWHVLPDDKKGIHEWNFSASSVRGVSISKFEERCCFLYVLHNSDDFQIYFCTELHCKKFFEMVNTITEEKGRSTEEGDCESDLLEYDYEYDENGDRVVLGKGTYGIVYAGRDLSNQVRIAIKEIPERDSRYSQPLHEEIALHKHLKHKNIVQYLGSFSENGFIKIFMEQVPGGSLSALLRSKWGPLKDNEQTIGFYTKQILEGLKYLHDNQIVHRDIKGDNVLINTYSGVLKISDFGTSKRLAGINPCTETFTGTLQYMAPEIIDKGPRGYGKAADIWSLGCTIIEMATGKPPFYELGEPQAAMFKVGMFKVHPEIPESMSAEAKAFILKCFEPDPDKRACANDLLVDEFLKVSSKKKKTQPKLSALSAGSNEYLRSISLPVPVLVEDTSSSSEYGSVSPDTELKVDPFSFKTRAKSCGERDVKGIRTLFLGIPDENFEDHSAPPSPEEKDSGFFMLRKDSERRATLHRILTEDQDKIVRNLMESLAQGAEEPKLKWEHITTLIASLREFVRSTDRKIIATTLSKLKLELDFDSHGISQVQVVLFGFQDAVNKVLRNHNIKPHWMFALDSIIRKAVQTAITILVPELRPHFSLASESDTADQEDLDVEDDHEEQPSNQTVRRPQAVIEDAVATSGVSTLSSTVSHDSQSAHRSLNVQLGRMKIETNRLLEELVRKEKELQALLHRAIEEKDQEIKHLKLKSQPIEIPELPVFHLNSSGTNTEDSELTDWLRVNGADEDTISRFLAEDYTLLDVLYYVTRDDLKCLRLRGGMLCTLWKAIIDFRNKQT
Chain of PAS domain-containing serine/threonine-protein kinase (Q96RG2 whole entry, the tested form may be a part): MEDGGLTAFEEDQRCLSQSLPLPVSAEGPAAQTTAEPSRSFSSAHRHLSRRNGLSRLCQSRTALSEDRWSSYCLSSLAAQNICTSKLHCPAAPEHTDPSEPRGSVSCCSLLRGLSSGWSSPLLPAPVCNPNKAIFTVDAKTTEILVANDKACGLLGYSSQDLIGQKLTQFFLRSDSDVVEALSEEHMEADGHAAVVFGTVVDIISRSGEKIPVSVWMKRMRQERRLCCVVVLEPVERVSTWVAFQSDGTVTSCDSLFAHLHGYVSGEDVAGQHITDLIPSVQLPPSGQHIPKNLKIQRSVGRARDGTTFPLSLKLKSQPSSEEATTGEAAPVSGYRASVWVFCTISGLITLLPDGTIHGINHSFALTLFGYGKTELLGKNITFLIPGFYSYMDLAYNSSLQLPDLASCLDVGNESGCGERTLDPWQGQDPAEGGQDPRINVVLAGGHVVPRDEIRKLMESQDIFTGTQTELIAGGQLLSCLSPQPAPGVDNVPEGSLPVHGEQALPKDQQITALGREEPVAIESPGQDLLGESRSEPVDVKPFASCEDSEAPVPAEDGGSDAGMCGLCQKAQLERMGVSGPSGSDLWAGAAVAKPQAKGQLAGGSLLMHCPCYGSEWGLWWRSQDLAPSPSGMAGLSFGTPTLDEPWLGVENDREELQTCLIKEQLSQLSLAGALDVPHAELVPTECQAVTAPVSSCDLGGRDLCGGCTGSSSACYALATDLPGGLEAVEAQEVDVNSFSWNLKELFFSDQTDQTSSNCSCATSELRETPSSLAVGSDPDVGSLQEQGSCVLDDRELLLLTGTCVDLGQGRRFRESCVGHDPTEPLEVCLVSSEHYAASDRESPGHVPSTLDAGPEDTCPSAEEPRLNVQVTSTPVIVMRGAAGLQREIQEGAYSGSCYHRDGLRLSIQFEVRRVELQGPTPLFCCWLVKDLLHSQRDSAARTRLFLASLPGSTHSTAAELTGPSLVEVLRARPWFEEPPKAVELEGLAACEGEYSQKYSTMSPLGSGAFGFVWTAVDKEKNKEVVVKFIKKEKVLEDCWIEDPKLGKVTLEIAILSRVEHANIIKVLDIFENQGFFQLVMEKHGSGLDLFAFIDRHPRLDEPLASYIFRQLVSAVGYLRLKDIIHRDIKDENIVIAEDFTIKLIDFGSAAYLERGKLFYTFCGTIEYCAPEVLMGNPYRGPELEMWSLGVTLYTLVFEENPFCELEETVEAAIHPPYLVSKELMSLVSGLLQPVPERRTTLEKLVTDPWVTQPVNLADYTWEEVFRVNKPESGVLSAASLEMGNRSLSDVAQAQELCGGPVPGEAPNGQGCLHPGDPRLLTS
Chain of Insulin receptor (P06213 28-758 limits assumed): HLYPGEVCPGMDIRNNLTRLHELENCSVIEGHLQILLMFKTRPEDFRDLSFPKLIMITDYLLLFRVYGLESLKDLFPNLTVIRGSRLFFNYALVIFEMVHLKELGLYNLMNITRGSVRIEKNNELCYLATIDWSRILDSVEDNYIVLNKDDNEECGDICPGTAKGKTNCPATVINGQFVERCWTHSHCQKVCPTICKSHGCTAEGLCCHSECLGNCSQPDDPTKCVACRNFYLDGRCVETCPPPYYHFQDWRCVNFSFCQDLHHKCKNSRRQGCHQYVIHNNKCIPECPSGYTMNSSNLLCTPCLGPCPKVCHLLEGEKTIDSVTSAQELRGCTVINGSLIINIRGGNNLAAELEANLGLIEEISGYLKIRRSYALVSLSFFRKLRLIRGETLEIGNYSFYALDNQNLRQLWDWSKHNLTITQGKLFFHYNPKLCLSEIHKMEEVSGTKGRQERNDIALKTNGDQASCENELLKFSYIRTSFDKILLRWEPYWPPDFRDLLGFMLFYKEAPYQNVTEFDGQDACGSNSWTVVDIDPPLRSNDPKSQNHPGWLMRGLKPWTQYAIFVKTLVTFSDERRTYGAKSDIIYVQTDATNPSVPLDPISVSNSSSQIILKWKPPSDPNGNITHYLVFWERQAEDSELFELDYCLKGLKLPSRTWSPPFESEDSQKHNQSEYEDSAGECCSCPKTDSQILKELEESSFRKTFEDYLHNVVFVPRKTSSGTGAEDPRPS
Chain of Insulin receptor (P06213 763-1382 limits assumed): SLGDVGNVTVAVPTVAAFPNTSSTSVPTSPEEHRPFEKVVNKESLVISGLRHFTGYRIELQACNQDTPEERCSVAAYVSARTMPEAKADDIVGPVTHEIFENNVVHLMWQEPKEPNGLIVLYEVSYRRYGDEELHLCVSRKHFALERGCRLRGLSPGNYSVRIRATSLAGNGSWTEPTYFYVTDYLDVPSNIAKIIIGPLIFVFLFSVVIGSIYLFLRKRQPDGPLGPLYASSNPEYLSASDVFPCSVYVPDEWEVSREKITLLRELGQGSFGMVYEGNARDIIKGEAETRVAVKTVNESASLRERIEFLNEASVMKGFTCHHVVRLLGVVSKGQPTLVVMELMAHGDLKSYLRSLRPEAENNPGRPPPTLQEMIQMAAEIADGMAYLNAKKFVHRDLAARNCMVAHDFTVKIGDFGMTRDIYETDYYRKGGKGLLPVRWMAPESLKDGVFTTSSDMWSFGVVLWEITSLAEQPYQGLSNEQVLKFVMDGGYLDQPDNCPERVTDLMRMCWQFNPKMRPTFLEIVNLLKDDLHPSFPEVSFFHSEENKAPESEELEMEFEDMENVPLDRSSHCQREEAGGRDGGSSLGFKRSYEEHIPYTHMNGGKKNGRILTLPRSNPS
Chain of Serine/threonine-protein kinase MARK1 (Q9P0L2 whole entry): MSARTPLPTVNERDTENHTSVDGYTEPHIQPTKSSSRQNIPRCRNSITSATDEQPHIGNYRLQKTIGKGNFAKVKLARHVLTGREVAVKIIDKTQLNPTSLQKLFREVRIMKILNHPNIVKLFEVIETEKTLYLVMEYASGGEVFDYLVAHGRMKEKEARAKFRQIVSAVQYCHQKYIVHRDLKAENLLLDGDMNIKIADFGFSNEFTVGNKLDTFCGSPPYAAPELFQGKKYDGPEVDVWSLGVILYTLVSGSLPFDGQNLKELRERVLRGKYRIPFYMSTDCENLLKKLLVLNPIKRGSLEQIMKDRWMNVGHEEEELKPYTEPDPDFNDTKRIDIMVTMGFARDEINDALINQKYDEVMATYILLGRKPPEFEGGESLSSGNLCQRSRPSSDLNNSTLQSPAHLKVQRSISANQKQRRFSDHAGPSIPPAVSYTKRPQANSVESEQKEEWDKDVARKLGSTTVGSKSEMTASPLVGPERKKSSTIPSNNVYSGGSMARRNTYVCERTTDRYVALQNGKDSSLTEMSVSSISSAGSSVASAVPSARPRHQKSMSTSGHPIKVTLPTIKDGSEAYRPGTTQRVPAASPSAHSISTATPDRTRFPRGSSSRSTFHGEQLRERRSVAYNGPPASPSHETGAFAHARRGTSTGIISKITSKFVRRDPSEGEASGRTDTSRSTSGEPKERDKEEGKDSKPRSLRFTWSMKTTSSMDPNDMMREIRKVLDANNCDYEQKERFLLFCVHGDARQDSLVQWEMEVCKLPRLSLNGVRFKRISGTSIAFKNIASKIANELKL

O=C(c1ccc(F)c(F)c1Nc1ccc(I)cc1F)N1CC(O)([C@@H]2CCCCN2)C1 [COBIMETINIB]
IC50 [1]: > 10 µM
IC50 [2]: > 10 µM
Activity (A2058): Active
inhibition (888-mel [3]): Active
Activity (888-mel [4]): inactive
Activity [5]: 60%
inhibition in vivo at 10 mg/kg (537-mel): 96%
IC50 [6]: > 10 µM
inhibition in vivo at 10 mg/kg (MIA PaCa-2): 12%
inhibition in vivo at 10 mg/kg [7]: 37%
IC50 [8]: > 10 µM
Activity (Hs 695T): 60%
IC50 [9]: > 10 µM
IC50 (Insulin receptor): > 10 µM
IC50 [10]: > 10 µM
IC50 [11]: > 10 µM
Activity (A375.X1): Dose-Dependent Effect
inhibition in vivo at 10 mg/kg (NCI-H520): 21%
inhibition in vivo at 10 mg/kg (DLD-1): 49.5%
inhibition in vivo at 2.5 mg/kg (A-375 [12]): 98%
IC50 [13]: > 10 µM
IC50 [14]: > 10 µM
IC50 [15]: > 10 µM
inhibition in vivo at 2.5 mg/kg [16]: 36%
inhibition in vivo at 5 mg/kg (NCI-H2122): 49%
IC50 (Casein kinase 2): > 10 µM
inhibition in vivo at 10 mg/kg (Calu-6): 44%
inhibition in vivo at 5 mg/kg (A-375 [17]): 120%
